What was measured:
[1] = target: Vascular endothelial growth factor receptor 1 (Homo sapiens, UniProt P17948); assay: Inhibition of recombinant Flt1 expressed in baculovirus-Sf21 system
Method in brief: (§1)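 Kinase-domain fragments expressed in baculovirus/Sf21 cells. Crude lysates (ice-cold Triton lysis with protease inhibitors, cleared) were diluted 1:200 for Tie-2, 1:400 for KDR and 1:1000 for Flt-1. Reactions ran on synthetic peptide-coated plates in 100 mM Hepes pH 7.4 with 5 µM ATP, 10 mM MnCl2, 0.1 mM vanadate, 0.2 mM DTT and 2.5% final DMSO, at room temperature for 60 min (Tie-2) or 20 min (KDR, Flt-1).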

[2] = target: Vascular endothelial growth factor receptor 2 (Homo sapiens, UniProt P35968); assay: Inhibition of recombinant KDR expressed in baculovirus-Sf21 system; method in brief: as §1
Sequence of Vascular endothelial growth factor receptor 2 (P35968 whole entry): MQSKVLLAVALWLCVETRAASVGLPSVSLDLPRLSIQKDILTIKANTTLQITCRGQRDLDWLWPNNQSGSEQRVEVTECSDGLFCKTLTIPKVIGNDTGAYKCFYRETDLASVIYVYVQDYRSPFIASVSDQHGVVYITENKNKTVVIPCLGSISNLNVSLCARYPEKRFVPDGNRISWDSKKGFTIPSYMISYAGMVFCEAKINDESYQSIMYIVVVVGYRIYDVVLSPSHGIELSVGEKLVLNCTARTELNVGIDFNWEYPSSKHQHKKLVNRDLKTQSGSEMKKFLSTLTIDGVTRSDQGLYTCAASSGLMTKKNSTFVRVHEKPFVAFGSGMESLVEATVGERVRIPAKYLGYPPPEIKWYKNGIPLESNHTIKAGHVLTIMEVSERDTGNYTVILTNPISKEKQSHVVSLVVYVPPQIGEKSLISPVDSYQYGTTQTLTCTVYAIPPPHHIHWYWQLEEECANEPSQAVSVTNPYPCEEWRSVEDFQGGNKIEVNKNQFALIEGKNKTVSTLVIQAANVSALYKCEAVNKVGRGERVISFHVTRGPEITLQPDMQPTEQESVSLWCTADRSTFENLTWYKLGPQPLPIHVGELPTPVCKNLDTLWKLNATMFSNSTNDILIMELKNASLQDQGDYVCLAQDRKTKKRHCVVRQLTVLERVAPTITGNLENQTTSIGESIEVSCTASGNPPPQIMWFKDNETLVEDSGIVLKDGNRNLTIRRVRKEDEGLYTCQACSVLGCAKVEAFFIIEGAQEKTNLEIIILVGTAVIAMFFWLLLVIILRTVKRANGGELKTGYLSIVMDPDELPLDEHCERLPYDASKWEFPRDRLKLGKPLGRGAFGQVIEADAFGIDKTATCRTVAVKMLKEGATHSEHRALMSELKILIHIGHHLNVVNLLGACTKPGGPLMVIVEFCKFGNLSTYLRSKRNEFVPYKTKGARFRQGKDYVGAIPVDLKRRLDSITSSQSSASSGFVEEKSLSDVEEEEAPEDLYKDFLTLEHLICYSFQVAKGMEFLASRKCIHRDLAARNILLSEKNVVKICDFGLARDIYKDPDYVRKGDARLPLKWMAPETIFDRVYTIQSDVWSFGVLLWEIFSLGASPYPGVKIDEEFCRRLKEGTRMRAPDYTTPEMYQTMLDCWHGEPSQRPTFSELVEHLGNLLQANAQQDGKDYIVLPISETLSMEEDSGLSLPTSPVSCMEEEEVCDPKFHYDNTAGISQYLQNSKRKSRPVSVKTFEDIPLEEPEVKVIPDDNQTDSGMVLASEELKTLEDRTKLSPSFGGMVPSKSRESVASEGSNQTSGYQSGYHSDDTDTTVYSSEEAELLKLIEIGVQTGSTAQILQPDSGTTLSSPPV

[3] = target: T1, Angiopoietin-1 receptor (Homo sapiens, UniProt Q02763); assay: Inhibition of recombinant Tie2 expressed in baculovirus-Sf21 system; method in brief: as §1
T1 sequence (Q02763 whole entry): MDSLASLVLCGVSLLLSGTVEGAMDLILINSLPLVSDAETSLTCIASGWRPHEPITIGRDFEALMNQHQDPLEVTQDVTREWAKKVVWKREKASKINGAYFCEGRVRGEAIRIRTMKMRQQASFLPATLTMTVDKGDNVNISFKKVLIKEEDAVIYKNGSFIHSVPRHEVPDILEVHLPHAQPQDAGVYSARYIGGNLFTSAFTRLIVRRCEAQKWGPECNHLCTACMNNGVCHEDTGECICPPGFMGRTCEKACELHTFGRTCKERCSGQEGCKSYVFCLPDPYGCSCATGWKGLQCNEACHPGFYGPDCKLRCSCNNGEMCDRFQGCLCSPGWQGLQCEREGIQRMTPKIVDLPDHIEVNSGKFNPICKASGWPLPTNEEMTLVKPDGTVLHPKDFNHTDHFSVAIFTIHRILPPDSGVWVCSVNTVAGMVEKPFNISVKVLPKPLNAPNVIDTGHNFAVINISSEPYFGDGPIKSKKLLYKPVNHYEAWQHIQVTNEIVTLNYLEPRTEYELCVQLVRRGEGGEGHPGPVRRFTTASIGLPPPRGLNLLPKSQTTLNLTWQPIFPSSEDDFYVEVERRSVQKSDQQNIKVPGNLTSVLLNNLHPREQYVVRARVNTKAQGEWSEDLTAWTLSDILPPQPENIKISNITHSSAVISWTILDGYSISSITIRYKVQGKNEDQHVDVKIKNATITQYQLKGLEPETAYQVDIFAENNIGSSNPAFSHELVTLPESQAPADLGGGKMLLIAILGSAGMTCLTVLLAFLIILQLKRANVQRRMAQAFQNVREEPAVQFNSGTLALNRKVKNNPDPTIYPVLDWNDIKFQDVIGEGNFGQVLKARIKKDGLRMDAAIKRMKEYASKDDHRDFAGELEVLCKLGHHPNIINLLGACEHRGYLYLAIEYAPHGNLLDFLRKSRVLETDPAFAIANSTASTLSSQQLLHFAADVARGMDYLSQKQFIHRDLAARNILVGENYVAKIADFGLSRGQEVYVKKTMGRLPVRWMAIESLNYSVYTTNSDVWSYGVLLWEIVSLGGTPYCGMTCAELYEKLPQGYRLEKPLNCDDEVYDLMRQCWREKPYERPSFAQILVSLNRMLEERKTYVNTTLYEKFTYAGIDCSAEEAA

[4] = Cmax in mouse at 1 mg/kg, po by cassette dosing assay; type: ADME, organism-based; design: dose 1 mg/kg, route oral; conditions: in vivo
[5] = Fraction unbound ligand in rat; type: ADME
[6] = system: Mus musculus; assay: AUC in mouse at 2 mg/kg by cassette dosing assay; type: ADME, organism-based, Plasma; design: dose 2 mg/kg; conditions: in vivo
[7] = Inhibition of p38
[8] = system: HUVEC; assay: Inhibition of growth factor-stimulated proliferation of HUVEC; type: functional, cell-based; conditions: Homo sapiens
[9] = Fraction unbound ligand in mouse; type: ADME, organism-based; conditions: in vivo
[10] = Cmax in mouse at 2 mg/kg by cassette dosing assay; type: ADME, organism-based; design: dose 2 mg/kg; conditions: in vivo
[11] = target: T1, Angiopoietin-1 receptor; assay: Inhibition of human Tie2 autophosphorylation expressed in CHOK1 cells by ELISA; type: cell-based, CHO-K1
Method in brief: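 CHO-K1 cells stably expressing human Tie-2 were seeded at 6×10^4 cells/well and grown 3 days in DMEM/G418/10% FCS. Compound was added in DMEM with 1% FCS for 45 min at 37 °C. Cells were lysed on ice, and lysate was captured on a human Tie-2 ELISA plate (2 h, room temperature). Phospho-Tie-2 was detected with a rabbit antibody, then anti-rabbit HRP and colour reagent; read at OD450.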

Sequence of Vascular endothelial growth factor receptor 1 (P17948 whole entry, the tested form may be a part): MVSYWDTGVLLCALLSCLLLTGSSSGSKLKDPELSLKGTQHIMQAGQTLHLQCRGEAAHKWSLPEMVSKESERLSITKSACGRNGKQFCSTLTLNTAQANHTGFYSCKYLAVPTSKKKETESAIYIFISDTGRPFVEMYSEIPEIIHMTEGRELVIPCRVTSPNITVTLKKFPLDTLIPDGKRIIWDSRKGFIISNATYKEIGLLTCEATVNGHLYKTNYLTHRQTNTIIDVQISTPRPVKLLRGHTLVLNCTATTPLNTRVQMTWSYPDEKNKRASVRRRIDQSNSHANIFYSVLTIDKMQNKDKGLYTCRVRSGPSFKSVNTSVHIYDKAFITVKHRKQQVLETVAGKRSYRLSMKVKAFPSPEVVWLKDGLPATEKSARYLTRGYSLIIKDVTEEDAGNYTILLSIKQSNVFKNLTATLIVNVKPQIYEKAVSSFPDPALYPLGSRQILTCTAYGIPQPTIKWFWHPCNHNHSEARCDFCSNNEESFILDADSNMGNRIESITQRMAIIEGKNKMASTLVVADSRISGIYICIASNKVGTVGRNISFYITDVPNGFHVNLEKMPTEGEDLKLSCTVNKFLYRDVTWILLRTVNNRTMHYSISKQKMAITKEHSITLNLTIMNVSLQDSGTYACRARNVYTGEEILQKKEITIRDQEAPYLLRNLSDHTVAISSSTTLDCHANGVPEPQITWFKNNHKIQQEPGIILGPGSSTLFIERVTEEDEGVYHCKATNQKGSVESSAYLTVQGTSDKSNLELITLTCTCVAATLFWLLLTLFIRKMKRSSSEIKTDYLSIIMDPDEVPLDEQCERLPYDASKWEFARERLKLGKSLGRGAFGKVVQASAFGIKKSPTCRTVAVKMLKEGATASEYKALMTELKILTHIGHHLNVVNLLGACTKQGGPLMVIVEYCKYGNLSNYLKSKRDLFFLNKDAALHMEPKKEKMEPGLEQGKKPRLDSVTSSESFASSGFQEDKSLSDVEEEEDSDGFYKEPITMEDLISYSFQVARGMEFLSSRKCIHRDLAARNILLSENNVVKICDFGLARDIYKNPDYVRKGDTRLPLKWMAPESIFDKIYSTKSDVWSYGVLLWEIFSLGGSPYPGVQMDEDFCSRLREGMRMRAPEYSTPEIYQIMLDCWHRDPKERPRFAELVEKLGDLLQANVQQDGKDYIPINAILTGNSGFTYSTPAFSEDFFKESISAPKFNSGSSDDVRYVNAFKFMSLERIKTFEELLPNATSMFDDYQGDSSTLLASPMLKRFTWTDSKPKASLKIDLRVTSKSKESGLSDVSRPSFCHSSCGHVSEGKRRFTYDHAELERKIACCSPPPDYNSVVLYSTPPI

SMILES	IC50 [1] [µM]	IC50 [2] [µM]	IC50 [3] [µM]	other results
Nc1nccc(/C=C/c2sccc2-c2ccccc2)n1	> 100	> 100	> 100	–
CC(=O)Nc1nccc(/C=C/c2c(-c3ccccc3)nc3sccn23)n1	100	4.5	11	–
CNc1nccc(/C=C/c2c(-c3ccccc3)nc3sccn23)n1	84	17	14	–
Nc1nccc(/C=C/c2c(-c3ccccc3)nc3n2CCS3)n1	23	3.2	2.9	–
C(=C\c1c(-c2ccccc2)nc2sccn12)/c1ccncn1	> 100	77	27	–
Cn1cnc(-c2ccccc2)c1NCCc1ccnc(N)n1	> 100	> 100	> 100	–
Cn1cnc(-c2ccccc2)c1C1CC1c1ccnc(N)n1 (centres undefined)	> 100	> 100	> 100	–
Nc1nccc(/C=C/c2c(-c3ccccc3)nc3sccn23)n1	30	7	6	Cmax [4]: 290 nM
Cc1nc2sccn2c1/C=C/c1ccnc(N)n1	> 100	70	> 100	–
Nc1ccnc(/C=C/c2c(-c3ccccc3)nc3sccn23)n1	> 100	> 100	> 100	–
Cn1c(-c2ccccc2)c(/C=C/c2ccnc(N)n2)c2ccccc21	–	–	83	–
Nc1nccc(/C=C/c2c(-c3ccccc3)ncn2CC(=O)O)n1	–	–	68	–
Cn1cnc(-c2ccccc2)c1/C=C/c1ccnc(N)n1	34	3.2	3.8	fraction unbound [5]: 0.099; AUC [6]: 0.58 µM·h; IC50 [7]: 12 µM; IC50 [8]: > 10 µM; fraction unbound [9]: 0.125; Cmax [10]: 460 nM; IC50 [11]: 0.34 µM
CC(C)(C)C(=O)Nc1nccc(/C=C/c2c(-c3ccccc3)nc3sccn23)n1	96	13	41	–
Cn1cnc(/C=C/c2ccnc(N)n2)c1-c1ccccc1	> 100	7.8	> 100	–
Nc1nccc(/C=C/c2[nH]ncc2-c2ccccc2)n1	> 100	> 100	64	–

SMILES	IC50 [1] [µM]	IC50 [2] [µM]	IC50 [3] [µM]	other results
Cn1cnc(-c2ccccc2)c1C#Cc1ccnc(N)n1	36	2.9	6.4	–
Cn1cnc(-c2ccccc2)c1C(=O)Nc1ccnc(N)n1	> 100	> 100	> 100	–
Nc1cc(/C=C/c2c(-c3ccccc3)nc3sccn23)ncn1	> 100	35	5.2	–
CC(Nc1nccc(/C=C/c2c(-c3ccccc3)nc3sccn23)n1)c1ccccc1 (centres undefined)	> 100	> 100	> 100	–
Cn1cnc(-c2ccccc2)c1CNc1ccnc(N)n1	> 100	> 100	> 100	–
Nc1nccc(/C=C/c2c(-c3ccccc3)ncn2CCN2CCCC2)n1	> 100	32	21	–
Nc1nccc(/C=C/c2c(-c3ccc(F)cc3)nc3sccn23)n1	–	–	13	–
Nc1nccc(/C=C/c2c(-c3ccccc3)ncn2Cc2ccccc2)n1	31	7	2.8	–
Nc1nccc(/C=C/c2c(Cl)nc3sccn23)n1	> 100	31	> 100	–
Cn1cnc(-c2ccccc2)c1NC(=O)c1ccnc(N)n1	> 100	> 100	> 100	–
Nc1nccc(/C=C/c2ccsc2-c2ccccc2)n1	> 100	> 100	> 100	–
Clc1nccc(/C=C/c2c(-c3ccccc3)nc3sccn23)n1	66	> 100	55	–
Cn1cnc(-c2ccccc2)c1Nc1ccnc(N)n1	> 100	> 100	> 100	–
Nc1nccc(/C=C/c2c(-c3ccccc3)nc3ccccn23)n1	79	13	5.6	–
Nc1nccc(/C=C/c2[nH]cnc2-c2ccccc2)n1	68	9.8	8.4	IC50 [11]: 0.37 µM
C(=C\c1c(-c2ccccc2)nc2sccn12)/c1ccnc(Nc2ccccc2)n1	> 100	> 100	68	–

Reference: ChEMBL document CHEMBL1156614, “Discovery of imidazole vinyl pyrimidines as a novel class of kinase inhibitors which inhibit Tie-2 and are orally bioavailable” (Bioorg Med Chem Lett, 2008)
